Assay results gathered from unrelated publications.
Protocols differ between the studies behind these lines.
Concentration: 1 µM
CDK5: Cyclin-dependent kinase 5 (CDK5, Homo sapiens, UniProt Q00535)
CDK5 with p35: Cyclin-dependent kinase 5, with p35 (CDK5, Homo sapiens, UniProt Q00535)

For `CN1CCN(C(=O)c2ccc(NC(=O)Nc3ccc(N(C)c4ccnc(Nc5ccc(CS(C)(=O)=O)cc5)n4)cc3)cc2)CC1`, the remaining binding was 91% (CDK5; binding; competition with immobilised ligand).
`CNS(=O)(=O)c1ccc(Nc2ncc(C(F)(F)F)c(N3CCC[C@](C)(O)C3)n2)c(C)c1` has a remaining binding of 13% (CDK5; binding; competition with immobilised ligand).
The inhibition of `C=CC(=O)N1CCC[C@@H](n2nc(-c3ccc(Oc4ccccc4)cc3)c3c(N)ncnc32)C1` is reported as 10% (CDK5; enzyme activity; inhibitor).
`Cc1cc(S(=O)(=O)N[C@H]2CC[C@H](CN3CCN(c4ccc(C5CCC(=O)NC5=O)cc4F)CC3)CC2)ccc1Nc1ncc(C(F)(F)F)c(N2CCC[C@](C)(O)C2)n1` (some centres unmarked) has a remaining binding of 29% (CDK5; binding; competition with immobilised ligand).
The remaining binding of `COc1ccc2oc(-c3ccc4nc(N)oc4c3)c/c(=N\c3ccccc3NC(=O)CCN)c2c1` is reported as 107% (CDK5 with p35; binding).
For `CC(C)S(=O)(=O)c1ccc2nccc(Nc3ccc4sc(C5CCCC5)nc4c3)c2c1`, the activity vs control was 101% (CDK5 with p35; enzyme activity; inhibitor).
`C[C@H]1CC[C@H](n2c3cnccc3c3cnc(Nc4ccc5c(n4)CCN(C(=O)CO)C5)nc32)CC1` has a remaining binding of 26% (CDK5; binding; competition with immobilised ligand).
For `C=CC(=O)N1CCC([C@@H]2CCNc3c(C(N)=O)c(-c4ccc(Oc5ccccc5)cc4)nn32)CC1`, the inhibition was 7% (CDK5; enzyme activity; inhibitor).
